Experimental findings from ChEMBL document CHEMBL1145477, “Activity of T-1106 in a hamster model of yellow Fever virus infection” (Antimicrob Agents Chemother, 2007) are described below.

The structures appear in SMILES notation.

Assay type in all cases: functional
Assay [1] relates to Yellow fever virus. Briefly: Antiviral activity against YFV Jimenez infected in Syrian golden hamster assessed as mean day to death after 21 days post-infection at 50 mg/kg, ip bid for 7 days. The following applies: route intraperitoneal.
The subject of assay [2] is Yellow fever virus. Briefly: Antiviral activity against YFV Jimenez infected in Syrian golden hamster assessed as serum alanine aminotransferase at 50 mg/kg, ip bid for 7 days. The following applies: route intraperitoneal. Summed up:
(§1)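 YFV (Jimenez)-infected female hamsters were treated b.i.d. i.p. or p.o. Serum was drawn by ocular sinus at 6 dpi. ALT was read with a colorimetric kit adapted to microplates: substrate plus serum for 30 min at 37°C, then colour reagent and developer, absorbance at 505 nm. Values are IU/liter against saline controls.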

Assay [3] concerns Yellow fever virus. As to the kind of experiment: Antiviral activity against YFV Jimenez infected in Syrian golden hamster assessed as weight change at 50 mg/kg, po bid for 7 days.
Assay [4] concerns Yellow fever virus. As to the kind of experiment: Antiviral activity against YFV Jimenez infected in Syrian golden hamster liver treated 4 hrs before viral challenge assessed as mean day to death at 50 mg/kg/day, ip bid for 8 days. The conditions noted are these: route intraperitoneal.
The test system of assay [5] is Yellow fever virus. As to the kind of experiment: Antiviral activity against YFV Jimenez infected in Syrian golden hamster liver treated 4 hrs before viral challenge assessed as alanine aminotransferase at 50 mg/kg/day, ip bid for 8 days. The conditions noted are these: route intraperitoneal. The method in brief:
as §1

With `NC(=O)c1ncn([C@@H]2O[C@H](CO)[C@@H](O)[C@H]2O)n1` [RIBAVIRIN], the Activity in the assay on Yellow fever virus [1] worked out at 6 days; in the assay on Yellow fever virus [2] it was 120 IU/L; with Yellow fever virus [3], 1.3 g; with Yellow fever virus [4], 6 days; in the assay on Yellow fever virus [5], 120 IU/L.
